Reference: PubChem BioAssay AID489030 (Sanford-Burnham Center for Chemical Genomics, 2010)
Hit rate of the full screen: of about 330,000 compounds, about 2,400 (0.73%) were called active. This is one part of a sample in which actives are shown more often than they occur. Values without a mark were called inactive. Rule for the calls: active = inhibition of at least 40% at 20 µM; inactive = the rest.

These compounds were tested against Apoptotic protease-activating factor 1 (Homo sapiens) (UniProt O14727) (assay: blockers of Apaf-1-driven caspase-3 activation – biochemical, DEVD-Rh110 fluorescence, uHTS, primary screen (AID 489030;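 note: plate controls were DMSO wells for no effect and DEVD-CHO caspase inhibitor wells for full effect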)). Settings: reconstituted apoptosome caspase-3 activity, at 20 µM, hits give high values.
Chain of Apoptotic protease-activating factor 1 (Homo sapiens) (O14727 whole entry, looked up): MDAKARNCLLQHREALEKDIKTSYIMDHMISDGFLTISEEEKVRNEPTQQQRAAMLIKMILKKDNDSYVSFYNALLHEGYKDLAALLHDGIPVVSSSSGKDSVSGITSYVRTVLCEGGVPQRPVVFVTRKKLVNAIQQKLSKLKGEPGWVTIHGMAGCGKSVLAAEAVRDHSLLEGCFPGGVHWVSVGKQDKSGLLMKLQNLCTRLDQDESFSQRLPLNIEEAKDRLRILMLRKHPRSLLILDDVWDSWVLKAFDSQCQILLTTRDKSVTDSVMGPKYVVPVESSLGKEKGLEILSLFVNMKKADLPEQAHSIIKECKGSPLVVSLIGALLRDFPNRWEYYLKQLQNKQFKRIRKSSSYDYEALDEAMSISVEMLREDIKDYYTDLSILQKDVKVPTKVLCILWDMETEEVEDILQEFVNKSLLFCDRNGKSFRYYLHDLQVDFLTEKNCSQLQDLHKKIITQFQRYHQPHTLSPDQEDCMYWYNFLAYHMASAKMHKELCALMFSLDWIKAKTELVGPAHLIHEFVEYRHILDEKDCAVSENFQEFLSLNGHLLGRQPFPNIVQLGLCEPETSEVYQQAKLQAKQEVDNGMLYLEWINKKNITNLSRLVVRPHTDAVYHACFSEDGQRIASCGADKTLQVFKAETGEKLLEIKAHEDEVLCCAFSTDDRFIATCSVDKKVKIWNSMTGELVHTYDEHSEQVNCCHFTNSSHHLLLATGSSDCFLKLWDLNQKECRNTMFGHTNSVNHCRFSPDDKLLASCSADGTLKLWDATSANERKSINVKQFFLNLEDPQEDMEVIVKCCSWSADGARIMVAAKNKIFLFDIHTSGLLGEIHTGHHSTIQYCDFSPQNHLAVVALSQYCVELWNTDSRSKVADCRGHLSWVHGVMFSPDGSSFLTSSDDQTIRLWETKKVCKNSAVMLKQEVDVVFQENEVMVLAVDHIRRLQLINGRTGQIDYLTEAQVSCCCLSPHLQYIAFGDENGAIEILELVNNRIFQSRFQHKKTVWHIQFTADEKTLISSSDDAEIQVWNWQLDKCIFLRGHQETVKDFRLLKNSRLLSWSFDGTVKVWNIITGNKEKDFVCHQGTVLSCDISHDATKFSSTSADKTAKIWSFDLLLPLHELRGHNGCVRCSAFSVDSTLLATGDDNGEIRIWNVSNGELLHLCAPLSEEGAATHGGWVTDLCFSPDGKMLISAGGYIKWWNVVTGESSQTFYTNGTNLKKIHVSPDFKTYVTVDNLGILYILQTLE
In short: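 System: Apoptosome proteins | Medium: Hepes pH 7.5 with detergent and BSA | Also added: Cytochrome c trigger plus (Z-DEVD)2-Rh110 caspase-3 substrate | Incubation: 30 min compound preincubation, 50 min activation, room temperature | Detection: Rhodamine 110 fluorescence at Ex 480/Em 540 nm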
Work on `CC(C)(C)NC(=O)CSC(=Nc1ccccc1F)NC#N` yielded an inhibition of -0.507%.
`COc1ccc(-n2nc(C(=O)Nc3cc(OC)c(OC)c(OC)c3)c3ccccc3c2=O)c(OC)c1` showed an inhibition of 28.5%.
`CCC(CC)c1nnc(NC(=O)C2=COCCO2)s1` showed an inhibition of 3.27%.
Compound `O=C(NN1C(=O)C2C3C=CC(C4CC34)C2C1=O)c1ccc(Cl)cc1` (configuration not stated) has an inhibition of 5.04%.
In the case of `CC1=C(C(=O)OC(C)(C)C)C(c2ccc(Br)cc2)NC(=O)N1CCCC(=O)O` (configuration not stated), the inhibition is reported as -6.71%.
In the case of `O=C(CCNS(=O)(=O)c1ccccc1)NCCSc1ccc(Br)cc1`, the inhibition is reported as 58.6% (active).
With `COCCn1nnnc1C(c1cc2ccc(OC)cc2[nH]c1=O)N1CCc2ccccc2C1` (configuration not stated) the inhibition was 56.8% (active).
`Cc1ccc2c(c1)C1CN(C)CCC1N2C(=S)Nc1ccc(OC(F)F)cc1` (configuration not stated) was tested, and the inhibition was -7.03%.
In the case of `Cc1nn(C)c(C)c1CN(C(=O)CCc1nnc(Cc2c[nH]c3ccccc23)o1)C(C)C`, the inhibition is reported as -6.13%.
In the case of `CCOC(=O)CCC(=O)OCC(=O)NC(C)C1CC2CCC1C2` (configuration not stated), the inhibition is reported as 3.06%.
Compound `Cc1cc(NC(=O)C(C)SCC(=O)Nc2ccccc2N2CCCCC2)no1` (configuration not stated) has an inhibition of 18.8%.
For `Cc1ccc(N=C2NC(=O)/C(=C/C=C/c3ccco3)S2)cc1C`, the inhibition was 61.8% (active).
For `COc1cc(/C=N/NC(=O)c2ccoc2C)ccc1OCCN1CCCCC1`, the inhibition was 10.2%.
Compound `Cc1cccc(C)c1NC(=O)CNC(=O)Cc1ccc(Br)cc1` has an inhibition of -1.64%.
In the case of `C=CC(=O)OCCOCCOCCOCCOC(=O)C=C`, the inhibition is reported as -5.63%.
`C/C(=N\NC(=O)CSc1nc2ccccc2c(=O)n1-c1ccccc1C)c1cccs1` showed an inhibition of 19.1%.
With `COC(=O)c1ccc(N2CCOCC2)c(NC(=O)c2ccc(Br)o2)c1` the inhibition was -17.7%.
`COC(=O)c1ccccc1NC(=O)CN(Cc1ccc(Cl)cc1)S(C)(=O)=O` was tested, and the inhibition was -4.4%.
Work on `CCCS(=O)(=O)C(=C1Nc2ccccc2N1)S(=O)(=O)CCC` yielded an inhibition of 8.61%.
`COc1ccc(CCNC(=O)CN(c2ccccc2)S(C)(=O)=O)cc1` showed an inhibition of 4.78%.
`CC(C)c1ccccc1OCC(O)CN(CC(O)COc1cccc2ccccc12)C(C)C` (configuration not stated) was tested, and the inhibition was 57.3% (active).
`COc1ccc(S(=O)(=O)N(C)C[C@@H]2Oc3ccc(NS(=O)(=O)c4cn(C)cn4)cc3C(=O)N([C@@H](C)CO)C[C@@H]2C)cc1` was tested, and the inhibition was 5.38%.
With `COc1ccc(NC(=O)CCNS(=O)(=O)c2ccc3c(c2)c(=O)n(C)c(=O)n3C)cc1OC` the inhibition was -6.12%.
`C=CCC[C@H](Cc1ccc(F)cc1)C(=O)OC[C@@H](NC(=O)[C@@H](CC=C)CC(=O)N[C@H](CO)Cc1ccccc1)C(C)(C)C` was tested, and the inhibition was 40.6% (active).
Work on `C#CCOCCOCCOCCNc1nc(N2CCN(C(=O)[C@H](CCC(=O)O)n3cc(CN)nn3)CC2)nc(N2CCN(C(=O)[C@H](CCC(=O)O)n3cc(CN)nn3)CC2)n1` yielded an inhibition of -8.71%.
For `O=C(NC1CCCCC1)c1ccc(-c2ccc(Cl)cc2)o1`, the inhibition was 15%.
`CC(=O)Nc1ccc(OCCC[n+]2cccc(C(=O)[O-])c2)cc1` gave an inhibition of 0.989%.
Compound `Cc1ccc(S(=O)(=O)N2CCN(c3ccccc3)CC2)cc1C` has an inhibition of 14.9%.
In the case of `CCOC(=O)c1ccc(NC(=O)Cn2cnc3cc(C)c(C)cc32)cc1`, the inhibition is reported as -0.083%.
With `NC[C@H](Cc1ccccc1)NCCc1cc(C(F)(F)F)cc(C(F)(F)F)c1` the inhibition was 60.8% (active).
In the case of `Cc1oc2c(c1C(=O)N1CCOCC1)C(=O)c1ccccc1C2=O`, the inhibition is reported as 65.9% (active).
With `CCN1C(=NCC(C)C)N[C@@H](CCc2ccccc2)[C@H](C(=O)NCC(C)C)[C@H]1C` the inhibition was 4.1%.
With `CCCCn1c(N)c(N(CC(C)C)C(=O)c2cccc(S(=O)(=O)N3CCN(C(C)=O)CC3)c2)c(=O)[nH]c1=O` the inhibition was 6.93%.
`CC(C)OC(=O)C(C#N)c1nc2ccccc2nc1N1CCN(Cc2ccccc2)CC1` (configuration not stated) gave an inhibition of 10.2%.
With `Cc1cc(=O)cc(C)[nH]1` the inhibition was -15%.
In the case of `CCN(CC(=O)NCc1cccs1)C(=O)c1cccc(S(=O)(=O)Nc2ccccc2OC)c1`, the inhibition is reported as 60.2% (active).
`CCc1ccc(/C=N/NC(=O)c2nnn(-c3nonc3N)c2CN2CCc3ccccc32)cc1` showed an inhibition of 8.04%.
Compound `Cn1nnnc1SCC(=O)Nc1cccc(S(=O)(=O)N2CCCCC2)c1` has an inhibition of 7.72%.
In the case of `COc1ccc(S(=O)(=O)N2CCCCC2)cc1NC(=O)C1CC(=O)N(c2ccc3c(c2)OCCO3)C1` (configuration not stated), the inhibition is reported as 18.5%.
For `COC1=C(N2CCOCC2)C(=O)c2ccccc2C1=O`, the inhibition was 65.8% (active).
For `O=C(N/N=C\c1cccnc1)c1cc(-c2ccccc2)nc2c(Cl)cccc12`, the inhibition was 40.1% (active).
For `COCC(C)OC(=O)c1c(N)n(CCCN2CCOCC2)c2nc3ccccc3nc12` (configuration not stated), the inhibition was 50.9% (active).
`C=C(C)CNc1cc(S(=O)(=O)N2CCOCC2)ccc1Oc1ccccc1` showed an inhibition of 24.2%.
`Cc1cc(C)c(C(N)=O)c(Cl)n1` gave an inhibition of -5.56%.
Work on `Cc1nn2c(NCCN(C)C)c3c(nc2c1-c1ccccc1)CCC3` yielded an inhibition of 1.66%.
For `Cc1ccc(C)c2c1cc(C)c1nnc(SCC(=O)Nc3cccc(C(=O)O)c3)n12`, the inhibition was -9.82%.
With `COC(=O)[C@@H]1C[C@@]2(O)[C@H](O)[C@H](O)[C@H](O)C[C@H]2N1Cc1ccc(C(C)(C)C)cc1` the inhibition was 10.6%.
`C#CCOCCOCCOCCNc1nc(N2CCN(C(=O)[C@H](CCCCN)n3cc(CCC(=O)O)nn3)CC2)nc(N2CCN(C(=O)[C@H](CCCCN)n3cc(CC(C)O)nn3)CC2)n1` (some centres not stated) gave an inhibition of -2.94%.
`CC(C)CC(=O)N1CCN(Cc2ccccc2Br)CC1` showed an inhibition of 8.5%.
`OCCN1CCOCCOCCN(CCO)CCN(CCO)CC1` was tested, and the inhibition was -5.95%.
`CCc1ccc(CNC(=O)C2CCN(c3nnc(C)c4c(C)n(-c5ccc(C)cc5)nc34)CC2)cc1` was tested, and the inhibition was 42.3% (active).
In the case of `Cc1[nH][nH]c(=O)c1C(c1ccc(-c2ccc(Cl)cc2)o1)c1c(C)[nH][nH]c1=O`, the inhibition is reported as 85.8% (active).
For `CCCCOc1ccc(NC(=O)CSCC(=O)OCC)cc1`, the inhibition was -4.3%.
Work on `CCCCC(=O)Nc1ccc(C(=O)Nc2cc(C(F)(F)F)ccc2Cl)cc1` yielded an inhibition of 37.6%.
`CC(C)c1ccc2oc(=O)cc(CN3CCN(Cc4ccccc4)CC3)c2c1` showed an inhibition of 19.2%.
`CC1CCC2(CC1)NC(=O)N(CC(=O)c1ccc3c(c1)OCO3)C2=O` (configuration not stated) gave an inhibition of -10.1%.
`Cc1ccsc1/C=N/NC(=O)Cc1cc(=O)[nH][nH]1` was tested, and the inhibition was 58.3% (active).
In the case of `CCOc1ccc(N2CC(C(=O)NCc3ccccn3)CC2=O)cc1` (configuration not stated), the inhibition is reported as 1.44%.
`O=c1c2ccccc2[nH]c(=S)n1CCN1CCC(=C(c2ccc(F)cc2)c2ccc(F)cc2)CC1` was tested, and the inhibition was 15.1%.
In the case of `Cc1ccc(Cl)c(OCC(=O)N(C)CC(=O)Nc2ccc(N3CCOCC3)cc2)c1`, the inhibition is reported as 7.19%.
With `CC(C)N(Cc1ccccc1)C(=O)COC(=O)c1ccccc1SCC(=O)N1CCCC1` the inhibition was 1.56%.
`COc1ccc(N2CCN(c3ccc([N+](=O)[O-])nc3)CC2)cc1` showed an inhibition of -5.77%.
In the case of `O=C1c2ccccc2-c2ncnc3c(N4CCOCC4)cc(N4CCOCC4)c1c23`, the inhibition is reported as 11.8%.
`COc1ccc(-c2sc3ccccc3c2-c2ccc(OCCN3CCOCC3)cc2)cc1` showed an inhibition of 15.7%.
For `O=S(=O)(Nc1ccc(O)c2ccccc12)c1ccc(OC(F)(F)F)cc1`, the inhibition was 60.9% (active).
`O=C(CC1N=C2c3ccccc3N=C(SCc3ccccc3Cl)N2C1=O)NCc1ccco1` (configuration not stated) gave an inhibition of 21.1%.
For `COc1ccc(-c2nc3cnccn3c2NC2CCCCC2)cc1-c1cccc(Cl)c1`, the inhibition was 36.9%.
In the case of `C=CC[C@@H](CC(=O)N[C@H](CO)Cc1ccccc1)C(=O)N[C@H](C)COC(=O)[C@@H](CC=C)Cc1ccc(F)cc1`, the inhibition is reported as 23%.
For `COc1ccccc1-c1sc2ccccc2c1-c1ccc(C(C)=O)cc1`, the inhibition was 21.9%.
In the case of `COc1ccc(NC(=O)CN(C)S(=O)(=O)c2ccccc2)cc1OC`, the inhibition is reported as -3.33%.
With `COC(=O)c1nn(-c2cccc(Cl)c2)ccc1=O` the inhibition was -6.21%.
With `COc1ccc(S(=O)(=O)/N=C2\C=C(NS(=O)(=O)c3ccccc3)C(=O)c3ccccc32)cc1` the inhibition was 79.2% (active).
`CCCCN1C(=S)NC[C@@H]1C(C)CC` (some centres not stated) gave an inhibition of 1.66%.
Compound `CC1CCc2[nH]c3ccc(C(=O)N(C)CC(=O)Nc4cccc(F)c4)cc3c2C1` (configuration not stated) has an inhibition of 20.4%.
Work on `N=c1ccn(CC(=O)NC(N)=O)c2ccccc12` yielded an inhibition of -8.89%.
`CCN1C(=S)N[C@@H](CCc2ccccc2)[C@H](C(=O)OC)[C@H]1C` showed an inhibition of -4.74%.
Work on `Cc1nc(N)[nH]c(=O)c1Oc1cccc(C(F)(F)F)c1` yielded an inhibition of -9.16%.
For `CC(=O)N=c1ncn(CC(COC(C)=O)OC(C)=O)c2nc[nH]c12` (configuration not stated), the inhibition was 74.2% (active).
`Oc1ccc(N=Cc2sc3ccccc3c2Cl)cc1` was tested, and the inhibition was 64.8% (active).
For `Cc1c(NS(=O)(=O)c2cc(C(=O)NCCc3ccc(F)cc3)cc(Cl)c2Cl)c(=O)n(-c2ccccc2)n1C`, the inhibition was 16%.
Compound `CCC(CO)Oc1cc(NC(=O)c2cccc3ccccc23)c2ncn(C(C)C)c2c1` (configuration not stated) has an inhibition of 29.6%.
With `O=S(=O)(c1ccc(Br)cc1)N1CCC(c2nc3ccccc3[nH]2)CC1` the inhibition was 6.06%.
`CCCc1c(C)nc2c(Br)cccc2c1Cl` showed an inhibition of -2.72%.
For `COc1ccc(NC(=O)CN(Cc2ccccc2)S(C)(=O)=O)cc1OC`, the inhibition was 40.8% (active).
`CCOc1ccc(Br)cc1S(=O)(=O)Nc1ccc(S(=O)(=O)Nc2cc(C)on2)cc1` gave an inhibition of 9.47%.
For `CC1COc2ccccc2N1S(=O)(=O)c1ccccc1` (configuration not stated), the inhibition was 11.7%.
With `CCc1nnc(SCc2cccc(F)c2)nc1CC` the inhibition was 14.3%.
Compound `O=C(NCc1ccccc1Cl)C1CCN(c2ncnc3c2nc2n3CCCCC2)CC1` has an inhibition of -6.54%.
In the case of `C#CCOCCOCCOCCNc1nc(N2CCN(C(=O)Cn3cc(CCCCN)nn3)CC2)nc(N2CCN(C(=O)[C@H](CCCCN)n3cc(CCC(=O)O)nn3)CC2)n1`, the inhibition is reported as 2.29%.
`Cc1cccc(C)c1Nc1nnc(SCC(=O)NCCCN2CCCC2=O)s1` was tested, and the inhibition was -3.15%.
Compound `COC(=O)c1ccc(S(=O)(=O)N2CCC(c3nc4ccccc4o3)CC2)cc1` has an inhibition of -25.7%.
For `CCOC(=O)C1CCN(S(=O)(=O)c2c(C)noc2C)CC1`, the inhibition was 1.33%.
